# Assay results taken from ChEMBL document CHEMBL3616442, “Unconventional Knoevenagel-type indoles: Synthesis and cell-based studies for the identification of pro-apoptotic agents” (Eur J Med Chem, 2015).
# Key:
# MT4 = experiment: Antiproliferative activity against human MT4 cells after 96 hrs by MTT assay; format: functional, cell-based; conditions: MT4, 96 h
# Summary of the method: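 Exponentially growing MT-4 cells (CD4+ human T-cells carrying integrated HTLV-1 genome), seeded at 1×10^5 cells/mL in RPMI-1640 with 10% FCS and antibiotics. Serial dilutions of compound (DMSO stock 100 mM, diluted in medium), 37 °C, 5% CO₂, 96 h. Viability read by MTT. 50% inhibition versus untreated controls by linear regression. Mean ± SD of three independent determinations.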
# [1] = Growth inhibition of human EKVX cells after 48 hrs by sulforhodamine B assay; format: functional
# Summary of the method: (§1)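 NCI 60-cell-line screen. Compounds tested at five 10-fold dilutions from 10^-4 to 10^-8 M. Cells exposed for the last 48 h of a 72 h incubation, growth estimated by sulforhodamine B protein assay. GI50 is the concentration giving 50% growth inhibition. Values beyond the tested range are expressed as greater or lesser than the extreme concentration.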
# [2] = Growth inhibition of human COLO205 cells after 48 hrs by sulforhodamine B assay; format: functional; conditions: COLO 205, 48 h; summary of the method: as §1
# HCT-116 = experiment: Growth inhibition of human HCT116 cells after 48 hrs by sulforhodamine B assay; format: functional; conditions: HCT-116, 48 h; summary of the method: as §1
# SF-268 = experiment: Growth inhibition of human SF268 cells after 48 hrs by sulforhodamine B assay; format: functional; conditions: SF-268, 48 h
# [3] = Growth inhibition of human LOXIMVI cells after 48 hrs by sulforhodamine B assay; format: functional; conditions: LOX IMVI; summary of the method: as §1
# M14 = experiment: Growth inhibition of human M14 cells after 48 hrs by sulforhodamine B assay; format: functional; conditions: M14, 48 h; summary of the method: as §1
# SK-MEL-28 [4] = experiment: Growth inhibition of human SK-MEL-28 cells after 48 hrs by sulforhodamine B assay; format: functional; conditions: SK-MEL-28, 48 h
# IGROV-1 = experiment: Growth inhibition of human IGROV1 cells after 48 hrs by sulforhodamine B assay; format: functional; conditions: IGROV-1, 48 h; summary of the method: as §1
# SK-OV-3 = experiment: Growth inhibition of human SKOV3 cells after 48 hrs by sulforhodamine B assay; format: functional; conditions: SK-OV-3, 48 h
# UO-31 = experiment: Growth inhibition of human UO31 cells after 48 hrs by sulforhodamine B assay; format: functional; conditions: UO-31, 48 h
# DU-145 [5] = experiment: Growth inhibition of human DU145 cells after 48 hrs by sulforhodamine B assay; format: functional; conditions: DU-145, 48 h; summary of the method: as §1
# MCF7 [6] = experiment: Growth inhibition of human MCF7 cells after 48 hrs by sulforhodamine B assay; format: functional; conditions: MCF7, 48 h; summary of the method: as §1
# MDA-MB-231 = experiment: Growth inhibition of human MDA-MB-231 cells after 48 hrs by sulforhodamine B assay; format: functional; conditions: MDA-MB-231, 48 h; summary of the method: as §1
# CCRF-CEM = experiment: Cytotoxicity against human CCRF-CEM cells after 96 hrs by MTT assay; format: functional, cell-based
# Summary of the method: (§2)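 ATCC cell lines, mycoplasma-free by Hoechst staining. Haematological lines in RPMI-1640, solid-tumour and normal fibroblast lines in their own media, all with 10% FCS and antibiotics, at 37 °C in 5% CO₂. Compounds added as serial dilutions from a 100 mM DMSO stock diluted in medium. Viability by MTT after 96 h at 37 °C. Mean ± SD of three independent determinations.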
# WIL2-NS = experiment: Cytotoxicity against human WIL2-NS cells after 96 hrs by MTT assay; format: functional, cell-based; summary of the method: as §2
# CCRF-SB = experiment: Cytotoxicity against human CCRF-SB cells after 96 hrs by MTT assay; format: functional, cell-based; summary of the method: as §2
# MRC5 = experiment: Cytotoxicity against human MRC5 cells after 96 hrs by MTT assay; format: cell-based; conditions: MRC5, 96 h; summary of the method: as §2
# [7] = Cytotoxicity against human CRL7065 cells after 96 hrs by MTT assay; format: cell-based; conditions: CRL-7065, 96 h; summary of the method: as §2
# SK-MEL-28 [8] = experiment: Cytotoxicity against human SK-MEL-28 cells after 96 hrs by MTT assay; format: functional, cell-based; conditions: SK-MEL-28, 96 h; summary of the method: as §2
# [9] = Cytotoxicity against human SKMES1 cells after 96 hrs by MTT assay; format: functional, cell-based; conditions: SK-MES-1, 96 h; summary of the method: as §2
# DU-145 [10] = experiment: Cytotoxicity against human DU145 cells after 96 hrs by MTT assay; format: functional, cell-based; conditions: DU-145, 96 h; summary of the method: as §2
# HepG2 = experiment: Cytotoxicity against human HepG2 cells after 96 hrs by MTT assay; format: functional, cell-based; conditions: HepG2, 96 h; summary of the method: as §2
# MCF7 [11] = experiment: Cytotoxicity against human MCF7 cells after 96 hrs by MTT assay; format: functional, cell-based; conditions: MCF7, 96 h; summary of the method: as §2
# SR = experiment: Growth inhibition of human SR cells after 48 hrs by sulforhodamine B assay; format: functional
# HL-60 [12] = experiment: Antiproliferative activity against human HL60 cells after 3 days incubation by alamar blue method; format: functional
# Summary of the method: (§3)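 HL-60 and K562 grown in RPMI 1640, MCF-7 in DMEM, each with 10% FCS, penicillin G and streptomycin. Seeded at 4x10⁴ (HL-60, K562) or 2x10⁴ (MCF-7) cells per well with serial compound dilutions, incubated 3 days at 37 °C. Alamar blue added for 3 h at 37 °C in the dark, fluorescence read at ex 544/em 590 nm. IC50 versus untreated controls by linear regression.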
# K562 [13] = experiment: Antiproliferative activity against human K562 cells after 3 days incubation by alamar blue method; format: functional; summary of the method: as §3
# MCF7 [14] = experiment: Antiproliferative activity against human MCF7 cells after 3 days incubation by alamar blue method; format: functional; summary of the method: as §3
# HL-60 [15] = experiment: Induction of apoptosis in human HL60 cells by propidium iodide staining based flow cytometric analysis; format: functional
# Summary of the method: (§4)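 After treatment, cells harvested, fixed in ice-cold 70% ethanol at 4 °C, stained 30 min at 37 °C in the dark with 100 µg/mL propidium iodide plus 10 µg/mL RNase A; 10,000 gated cells analysed at 488 nm with debris excluded; apoptosis followed over time; mean ± S.E.M. of three independent experiments run in triplicate.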
# K562 [16] = experiment: Induction of apoptosis in human K562 cells by propidium iodide staining based flow cytometric analysis; format: functional; conditions: TDE = time-dependent effect; summary of the method: as §4
# MCF7 [17] = experiment: Induction of apoptosis in human MCF7 cells by propidium iodide staining based flow cytometric analysis; format: functional; conditions: TDE = time-dependent effect; summary of the method: as §4
# HL-60 [18] = experiment: Induction of cell cycle arrest in human HL60 cells assessed as accumulation at G2/M phase after 18 hrs by propidium iodide staining based flow cytometric analysis; format: functional
# Summary of the method: (§5)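 Propidium iodide/RNase A flow cytometry of ethanol-fixed cells, 10,000 gated events at 488 nm; G2/M fraction measured after 18 h treatment (HL-60, MCF-7) or 24 h (K562); mean ± S.E.M. of three independent experiments.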
# MCF7 [19] = experiment: Induction of cell cycle arrest in human MCF7 cells assessed as accumulation at G2/M phase after 18 hrs by propidium iodide staining based flow cytometric analysis; format: functional; summary of the method: as §5
SMILES,EC50 (MT4),GI50 [1],GI50 [2],GI50 (HCT-116),GI50 (SF-268),GI50 [3],GI50 (M14),GI50 (SK-MEL-28 [4]),GI50 (IGROV-1),GI50 (SK-OV-3),GI50 (UO-31),GI50 (DU-145 [5]),GI50 (MCF7 [6]),GI50 (MDA-MB-231),EC50 (CCRF-CEM),EC50 (WIL2-NS),EC50 (CCRF-SB),EC50 (MRC5),EC50 [7],GI50 (SR),also measured
CC(=O)/C(=C\c1c(-c2ccccc2)[nH]c2ccccc12)S(=O)(=O)c1ccccc1,0.4 µM,3.3 µM,1.7 µM,0.754 µM,3.4 µM,1.4 µM,0.521 µM,2 µM,1.5 µM,2.9 µM,1.6 µM,3 µM,0.945 µM,1.7 µM,,,,,,,
COc1ccc(-c2[nH]c3ccc(OC)cc3c2/C=C(\C#N)S(=O)(=O)c2ccccc2)cc1,0.2 µM,3.3 µM,0.396 µM,0.539 µM,1.6 µM,1.2 µM,0.5 µM,0.787 µM,10.6 µM,0.901 µM,3.1 µM,0.875 µM,0.851 µM,1.4 µM,0.3 µM,0.5 µM,0.3 µM,22 µM,> 100 µM,0.305 µM,EC50 (SK-MEL-28 [8]): > 100 µM; EC50 [9]: > 100 µM; EC50 (DU-145 [10]): 3 µM; EC50 (HepG2): 6.4 µM; EC50 (MCF7 [11]): 40 µM
COc1ccc(-c2[nH]c3ccccc3c2/C=C(\C#N)S(=O)(=O)c2ccccc2)cc1,0.2 µM,1.3 µM,0.254 µM,0.399 µM,1.1 µM,1.3 µM,0.383 µM,1.8 µM,19.3 µM,0.528 µM,4.7 µM,0.45 µM,0.398 µM,0.649 µM,0.3 µM,0.4 µM,0.3 µM,73 µM,> 100 µM,0.35 µM,"EC50 (SK-MEL-28 [8]): > 100 µM; EC50 [9]: 43 µM; EC50 (DU-145 [10]): 2 µM; EC50 (HepG2): 11 µM; EC50 (MCF7 [11]): > 100 µM; Activity (HL-60 [12]): Dose-dependent effect; GI50 (HL-60 [12]; HL-60, 72 h): 0.66 µM; Activity (K562 [13]): Dose-dependent effect; GI50 (K562 [13]; K562, 72 h): 5.28 µM; Activity (MCF7 [14]): Dose-dependent effect; GI50 (MCF7 [14]; MCF7, 72 h): 5.6 µM; Activity (HL-60 [15]): 65.5%; Activity (HL-60 [15]; TDE = time-dependent effect): tde; Activity (K562 [16]): tde; Activity (MCF7 [17]): tde; Activity (HL-60 [18]): 47.3%; Activity (MCF7 [19]): 40.4%"
CCOC(=O)C(=Cc1c(-c2ccccc2)[nH]c2ccccc12)C(=O)OCC,2.3 µM,12.4 µM,4.9 µM,4.3 µM,6.8 µM,5.6 µM,4.2 µM,7.7 µM,5.7 µM,13.6 µM,4 µM,9.7 µM,4.5 µM,5.8 µM,,,,,,2.1 µM,
N#C/C(=C\c1c(-c2ccccc2)[nH]c2ccccc12)S(=O)(=O)c1ccccc1,0.4 µM,6.2 µM,1.4 µM,2 µM,4.5 µM,4.6 µM,3.8 µM,8.3 µM,3.3 µM,6.8 µM,6.7 µM,2.9 µM,2.2 µM,3.8 µM,,,,,,17.3 µM,
N#CC(C#N)=Cc1c(-c2ccccc2)[nH]c2ccccc12,0.4 µM,5.8 µM,1.8 µM,2.3 µM,13.4 µM,3.3 µM,1.9 µM,5.1 µM,0.757 µM,6 µM,11.1 µM,3.3 µM,1.1 µM,1.8 µM,,,,,,,
